Fh CTSL1 inh: Fasciola hepatica cathepsin L1 inhibitors, primary screen, counter-screen for PFM18AAP inhibitor project, biochemical, QFRET, fluorogenic peptide substrate; recombinant F. hepatica cathepsin L1, Z-Leu-Arg-MCA fluorescence; inhibition, % at 5.96 µM; 300,000 compounds, 0.49% hits; AID 1906, 2009;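 active = inhibition above the mean of all tested compounds plus 3 SD, set per screening campaign, cut at about 17% in these data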;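 note: 0% = plate median of test compound wells and 100% = 1 µM Z-Phe-Ala-diazomethylketone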
HDAC3 inh: HDAC3 deacetylase inhibitors, primary screen, biochemical, fluorescence, cell-free homogeneous | Histone deacetylase 3 (Homo sapiens), O15379 | 320,000 compounds, 0.15% hits | AID 2718, 2010 | recombinant HDAC3, fluorogenic peptide/trypsin coupled | inhibition, % at 8.3 µM; in the data active = inhibition above about 26%, passing the limit was not always enough; inconclusive = no clear call, values can overlap the other calls
GAA850 FXN act: FXN promoter activators, primary screen, cell-based, luciferase luminescence, HEK293 lucGAA850; HEK293 lucGAA850 FXN promoter luciferase reporter, 24 h; percent of 10 µM SAHA response; activation, % at 6 µM; 360,000 compounds, 0.56% hits;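 active = activation above the average of all compounds screened plus 3 SD, cutoff fixed separately per campaign, cut at about 7.5% in these data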;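 note: 0% = DMSO wells and 100% = 10 µM SAHA wells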
SENP1 inh: human SENP1 catalytic domain inhibitors, primary screen, biochemical, FRET, uHTS; inhibition, % at 10 µM; Sentrin-specific protease 1 (Homo sapiens), Q9P0U3; AID 624204, 2012; 360,000 compounds, 0.21% hits; recombinant SENP1 catalytic domain, CyPet-SUMO1-YPet FRET cleavage;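 active = inhibition at least 30% at 10 µM, raw YFP signal under a set limit, fluorescence ratio 0.5 to 1.5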;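 note: 0% = enzyme with DMSO and 100% = no enzyme wells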
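Assay system – human recombinant His6-tagged SENP1 catalytic domain enzyme · Input – SENP1 enzyme, 20 pM final · Buffer or medium – Tris pH 8 buffer plus EDTA, NaCl, BME, BSA, NP40, catalase · Schedule – 50 min reaction at room temperature · Technique – FRET read of cyan and yellow fluorescence · Control set – no-enzyme wells low, DMSO-plus-enzyme wells high control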
AHR act: AHR activators, primary screen, cell-based, luminescence, luciferase reporter, human; Aryl hydrocarbon receptor (Homo sapiens), P35869; AHR-responsive luciferase reporter cells; activation, % at 5 µM; 320,000 compounds, 2.5% hits; in the data active = activation above about 47%;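 note: 0% = vehicle wells and 100% = reference agonist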
Target sequence (P35869 whole entry, looked up): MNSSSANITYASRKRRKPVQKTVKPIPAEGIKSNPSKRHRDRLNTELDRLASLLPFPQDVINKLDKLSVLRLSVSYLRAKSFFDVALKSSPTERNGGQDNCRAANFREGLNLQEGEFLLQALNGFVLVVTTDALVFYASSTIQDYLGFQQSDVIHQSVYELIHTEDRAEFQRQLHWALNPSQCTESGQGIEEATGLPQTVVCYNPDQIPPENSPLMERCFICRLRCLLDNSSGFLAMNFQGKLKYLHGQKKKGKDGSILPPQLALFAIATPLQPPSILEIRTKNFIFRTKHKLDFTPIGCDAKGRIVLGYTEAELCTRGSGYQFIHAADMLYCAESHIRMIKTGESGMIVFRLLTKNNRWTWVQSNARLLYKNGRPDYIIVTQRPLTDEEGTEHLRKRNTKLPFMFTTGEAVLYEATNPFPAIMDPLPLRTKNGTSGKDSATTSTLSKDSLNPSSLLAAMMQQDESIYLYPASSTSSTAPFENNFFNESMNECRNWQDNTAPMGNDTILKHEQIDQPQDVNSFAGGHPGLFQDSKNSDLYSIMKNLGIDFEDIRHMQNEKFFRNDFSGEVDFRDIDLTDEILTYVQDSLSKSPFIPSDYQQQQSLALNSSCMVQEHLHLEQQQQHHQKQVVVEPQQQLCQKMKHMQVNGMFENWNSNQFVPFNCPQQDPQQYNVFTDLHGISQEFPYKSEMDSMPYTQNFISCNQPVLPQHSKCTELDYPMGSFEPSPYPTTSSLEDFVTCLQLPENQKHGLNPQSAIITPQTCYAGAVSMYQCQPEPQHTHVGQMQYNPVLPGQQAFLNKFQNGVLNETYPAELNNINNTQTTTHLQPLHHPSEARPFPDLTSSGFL
M18AAP inhibitor: PfM18AAP inhibitors, malaria aminopeptidase, primary screen, biochemical, QFRET, recombinant enzyme. inhibition, % at 7.35 µM. H-Glu-NHMec fluorogenic cleavage. 290,000 compounds, 1.2% hits;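 active = inhibition above the campaign mean inhibition over all tested compounds plus 3 SD, cut at about 28% in these data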;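 note: 0% = plate median of test compound wells and 100% = 2 mM ZnCl2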
* marks the source's active call; other numbers are inactive results; u = inconclusive; x = not tested or not shown. An excerpt weighted towards active compounds, which were near 4.2% of everything screened.

SMILES | Fh CTSL1 inh | HDAC3 inh | GAA850 FXN act | SENP1 inh | AHR act | M18AAP inhibitor
c1ccc(Nc2nc(-c3ccncc3)nc3ccccc23)cc1 | 2 | x | -3 | -15 | 19 | 4
COCCNC(=S)Nc1ccccn1 | -6 | 2 | 2 | 2 | -2 | 13
CCN(CC(=O)Nc1ccccc1C(F)(F)F)C(=O)CN1C(=O)NC(C)(c2ccc3ccccc3c2)C1=O (centres undefined) | x | x | -3 | 0 | x | x
CCCCCCN1C[C@@H](n2cc(C3CC3)nn2)[C@H](O)C[C@@H]1c1ccc(OC)cc1 | x | x | 1 | -4 | x | x
COc1ccc(C(=O)O/N=C2\CCS(=O)(=O)c3sccc32)cc1 | -2 | 52* | 0 | 5 | 3 | 0
Cc1ccc(C)c(/C=N/Nc2nc3ccccc3c(=O)n2O)c1 | 5 | 9 | 2 | -18 | 1 | 31*
COC(=O)Cc1nnc(Nc2cccc(C)c2)c2ccccc12 | -3 | 5 | 0 | -1 | 61* | -3
CO[C@H]1C=CO[C@@]2(C)Oc3c(C)c(O)c4c(O)c(c5c(nc6cc(C)ccn65)c4c3C2=O)NC(=O)C(C)=CC=C[C@H](C)[C@H](O)[C@@H](C)[C@@H](O)[C@@H](C)[C@H](OC(C)=O)[C@@H]1C | x | x | x | x | x | 48*
COc1ccc(-c2nc3c4ccccc4ccn3c2CC2CCCCC2)cc1OC | x | x | x | -10 | x | x
COc1ccc(CCNC(=O)CS(=O)(=O)c2cn(CC(=O)N(C(C)C)C(C)C)c3ccccc23)cc1OC | 17* | 6 | 1 | 0 | 3 | 7
CCOc1ccccc1C(=O)NC(C(=O)N(C)Cc1ccc2c(c1)OCO2)C(C)C (centres undefined) | x | x | 1 | 0 | 6 | x
COC(=O)CNc1c(-c2ccccn2)nc2ccc(Br)cn12 | 2 | -1 | 1 | -18 | 62* | 0
COc1ccc(N2C(=O)[C@@H]3[C@H](C2=O)[C@H]2c4ccccc4C=CN2[C@@H]3C(=O)Nc2ccccc2)cc1 | 0 | 5 | 3 | -26 | 56* | -7
Cc1c(C(=O)c2ccc(F)cc2F)c2ccccn2c1CCC#N | -1 | 9 | 3 | -47 | 21 | 30*
O=c1[nH]c2cc([N+](=O)[O-])ccc2c2ccccc12 | x | x | 4 | 8 | x | x
CCOC(=O)N1CCN(C(=O)CSCC(=O)Nc2nc(-c3ccc4c(c3)OCO4)cs2)CC1 | 3 | -2 | 2 | 1 | 63* | -1
Cc1ccc2occ(/C=N/NC(N)=S)c(=O)c2c1 | 6 | -10 | -2 | -1 | 25 | 11
CCOC(=O)c1c(C)[nH]c(C(=O)N/N=C/c2ccc(Br)cc2)c1C | 3 | x | -2 | -1 | 67* | -14
Fc1ccc(NC(=S)Nc2cccc3ccccc23)cc1F | -1 | 1 | 1 | -8 | 74* | 10
COc1ccccc1N1CCN(c2ccc3c(c2)S(=O)(=O)c2cccc(C(=O)NCc4cccc(F)c4)c2C3=O)CC1 | x | x | -3 | 14 | x | x
COc1ccc(/C(N)=N/OC(=O)c2ccc(Br)o2)cc1 | -11 | 1 | 5 | 1 | 69* | 1
Cc1ccc(C(=O)Nc2ccc(C(=O)O)cc2NC(=O)c2ccc(C)cc2)cc1 | -5 | 8 | 1 | 0 | 4 | 2
CCOC(=O)c1ccc(CC(=O)c2oc3cc(O)ccc3c2C)o1 | 0 | 1 | 2 | -28 | 2 | 16
Cc1ccc(NC(=O)Nc2ccc3c(c2)OCO3)cc1F | 3 | -7 | 1 | 1 | 46 | 3
O=C(c1ccco1)[C@@H]1[C@@H]2C(=O)N(c3ccccc3)C(=O)[C@@H]2C2c3ccccc3C=CN21 (some centres undefined) | 28* | 1 | 0 | -25 | 33 | -9
SMILES | Fh CTSL1 inh | HDAC3 inh | GAA850 FXN act | SENP1 inh | AHR act | M18AAP inhibitor
O=C(Nc1cccnc1)Nc1ccc(Cl)cc1Cl | -5 | 4 | 4 | 1 | 48* | 3
Clc1ccc(-c2nnc(-c3ccccc3)c(-c3ccccc3)n2)cc1 | -3 | -2 | 1 | 2 | 0 | -7
O=[N+]([O-])c1cccc(/C=N/Nc2nc(NCc3ccccc3)nc(N3CCOCC3)n2)c1O | 6 | 1 | -3 | 2 | 21 | -3
CC(C)C[C@@H](CNCC(=O)[C@H](Cc1c[nH]c2ccccc12)NC(=O)c1[nH]cnc1C(=O)N[C@@H](C)CN)NC(=O)c1nc[nH]c1C(=O)N[C@@H](C)C(=O)O | x | x | 4 | -47 | x | x
CNCc1ccccc1OCC(=O)Nc1ccccc1OC | -5 | 4 | 5 | 4 | 69* | -5
CC(C)C[C@H](NC(=O)c1[nH]cnc1C(=O)Nc1ccc(CNC(=O)OC(C)(C)C)cc1)C(=O)OCc1ccccc1 | 5 | 3 | -1 | -1 | 4 | x
Cc1cccc(OCC(=O)N/N=C/c2cn[nH]c2-c2ccc(Cl)c(Cl)c2)c1 | 0 | 8 | 0 | -1 | 47* | -4
CCOc1ccc(N/C=C/C(=O)c2ccc(OC)cc2)c([N+](=O)[O-])c1 | 0 | 6 | 3 | 37* | -2 | -6
COc1ccc(C(=O)CN2CCN(CCN3C(=O)c4cccc5cccc(c45)C3=O)CC2)cc1 | 8 | -6 | -3 | -6 | 29 | x
COC(=O)c1[nH]c2ccc(C)cc2c1NC(=O)C1=COCCO1 | 4 | 5 | 2 | 3 | 68* | 5
O=C(NN1C(=O)/C(=C/c2ccc(O)c([N+](=O)[O-])c2)SC1=S)c1ccccc1Cl | 8 | 14 | 1 | 32* | 4 | 9
CC(=O)c1c(N)[nH]c(-c2ccccc2)nc1=S | 3 | -2 | 2 | -7 | 62* | 13
N#CC(C#SN)=C1CCCCC1 | -3 | 5 | 1 | -4 | 11 | 30*
O=C(Cn1ccc(NC(=O)OCc2ccccc2)nc1=O)NCCN1CCOCC1 | x | 4 | -1 | 1 | -2 | x
CCCCn1c(O)c(/C=C2\C=NN=C2c2ccccc2)sc1=S | 1 | -3 | 3 | -9 | 66* | -4
O=C(/C=C/c1cccs1)Nc1cccnc1 | 5 | 10 | 4 | 0 | 56* | 2
Cc1ccc(C(=O)Nc2ccccc2-c2ccccc2)cc1[N+](=O)[O-] | 1 | -4 | 2 | 0 | 9 | 6
Cc1nc(C(F)(F)F)ccc1C(=O)N1CCCC(C(=O)O)CC1 (centres undefined) | x | x | 0 | 2 | x | x
CCCc1cc(=O)[nH]c(SCC(=O)c2c(C)[nH]c3ccccc23)n1 | 3 | 1 | 4 | 4 | 60* | 2
O=C(c1cc(Cl)cc(Cl)c1)N1CCC(=O)N([C@H](COCc2ccccc2)Cc2ccccc2)CC1 | x | x | x | 1 | x | x
CCCCN(CCCNC(=O)c1ccc2c(c1)NC(=O)CN2C)c1ccccc1 | x | x | -1 | -80 | x | x
Nc1cc(C(F)(F)F)ccc1NCCc1ccccn1 | 0 | 2 | 0 | 2 | 64* | 18
COc1ccc(Nc2c(-c3ccc(OC)cc3)nc3cnccn23)cc1 | -1 | 10 | 4 | -28 | 15 | 1
Cc1cc(N/C=C\c2nnnn2-c2ccccc2)no1 | -2 | 3 | 2 | 2 | 69* | 2
